From ChEMBL document CHEMBL4014298, “Discovery of a series of 8-(1-phenylpyrrolidin-2-yl)-6-carboxamide-2-morpholino-4H-chromen-4-one as PI3Kβ/δ inhibitors for the treatment of PTEN-deficient tumours” (Bioorg Med Chem Lett, 2017)
Values after ≈ are worked out from the molar mass of the structure shown. Active and inactive are the calls of the source. The rule behind the calls is not given here.

Key:
[1] = biological target: Cytochrome P450 3A4 (Homo sapiens, UniProt P08684); assay: Inhibition of CYP3A4 (unknown origin); assay type: ADME
[2] = biological target: Diacylglycerol kinase gamma (Homo sapiens, UniProt P49619); assay: Inhibition of human DGKgamma (1 to 752 residues) by ADP Glo HTS assay
Diacylglycerol kinase gamma, sequence (P49619 whole entry, the tested form may be a part): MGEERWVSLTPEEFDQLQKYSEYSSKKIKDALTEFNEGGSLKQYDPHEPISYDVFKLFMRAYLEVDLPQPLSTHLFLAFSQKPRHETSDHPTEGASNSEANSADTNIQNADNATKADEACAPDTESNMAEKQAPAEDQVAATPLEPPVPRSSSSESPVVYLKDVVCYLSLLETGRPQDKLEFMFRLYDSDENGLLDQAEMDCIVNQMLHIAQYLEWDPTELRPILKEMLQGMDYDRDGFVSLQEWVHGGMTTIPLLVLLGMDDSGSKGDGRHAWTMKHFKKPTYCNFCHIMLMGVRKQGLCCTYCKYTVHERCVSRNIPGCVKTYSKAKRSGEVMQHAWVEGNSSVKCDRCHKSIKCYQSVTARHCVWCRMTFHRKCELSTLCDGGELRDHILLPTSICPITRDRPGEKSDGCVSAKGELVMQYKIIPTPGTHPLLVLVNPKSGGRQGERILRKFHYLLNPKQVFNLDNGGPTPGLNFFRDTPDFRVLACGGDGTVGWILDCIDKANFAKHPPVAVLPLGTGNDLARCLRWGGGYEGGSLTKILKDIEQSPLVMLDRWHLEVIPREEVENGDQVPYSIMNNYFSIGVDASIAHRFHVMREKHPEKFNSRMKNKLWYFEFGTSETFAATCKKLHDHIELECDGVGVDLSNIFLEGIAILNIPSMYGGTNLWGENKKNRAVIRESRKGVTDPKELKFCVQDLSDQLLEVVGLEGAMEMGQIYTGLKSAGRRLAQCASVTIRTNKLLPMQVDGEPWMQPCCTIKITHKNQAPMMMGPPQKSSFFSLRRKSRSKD
How it was run: (§1)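 Lipid kinase selectivity assessed in a 15-kinase panel (Dundee University lipid kinase panel), IC50 determined.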

[3] = biological target: Phosphatidylinositol 4,5-bisphosphate 3-kinase catalytic subunit alpha isoform (Homo sapiens, UniProt P42336, E545K); assay: Inhibition of human PI3Kalpha (2 to 1068 residues)/p85 (1 to 724 residues) E545K mutant by ADP Glo HTS assay; how it was run: as §1
[4] = biological target: T1, Phosphatidylinositol 4,5-bisphosphate 3-kinase catalytic subunit gamma isoform (Homo sapiens, UniProt P48736); assay: Inhibition of recombinant human PI3Kgamma using PIP2 as substrate preincubated for 20 mins followed by substrate addition measured after 80 mins in presence of ATP by Kinase Glo luminescence assay
T1 sequence (P48736 whole entry, canonical isoform): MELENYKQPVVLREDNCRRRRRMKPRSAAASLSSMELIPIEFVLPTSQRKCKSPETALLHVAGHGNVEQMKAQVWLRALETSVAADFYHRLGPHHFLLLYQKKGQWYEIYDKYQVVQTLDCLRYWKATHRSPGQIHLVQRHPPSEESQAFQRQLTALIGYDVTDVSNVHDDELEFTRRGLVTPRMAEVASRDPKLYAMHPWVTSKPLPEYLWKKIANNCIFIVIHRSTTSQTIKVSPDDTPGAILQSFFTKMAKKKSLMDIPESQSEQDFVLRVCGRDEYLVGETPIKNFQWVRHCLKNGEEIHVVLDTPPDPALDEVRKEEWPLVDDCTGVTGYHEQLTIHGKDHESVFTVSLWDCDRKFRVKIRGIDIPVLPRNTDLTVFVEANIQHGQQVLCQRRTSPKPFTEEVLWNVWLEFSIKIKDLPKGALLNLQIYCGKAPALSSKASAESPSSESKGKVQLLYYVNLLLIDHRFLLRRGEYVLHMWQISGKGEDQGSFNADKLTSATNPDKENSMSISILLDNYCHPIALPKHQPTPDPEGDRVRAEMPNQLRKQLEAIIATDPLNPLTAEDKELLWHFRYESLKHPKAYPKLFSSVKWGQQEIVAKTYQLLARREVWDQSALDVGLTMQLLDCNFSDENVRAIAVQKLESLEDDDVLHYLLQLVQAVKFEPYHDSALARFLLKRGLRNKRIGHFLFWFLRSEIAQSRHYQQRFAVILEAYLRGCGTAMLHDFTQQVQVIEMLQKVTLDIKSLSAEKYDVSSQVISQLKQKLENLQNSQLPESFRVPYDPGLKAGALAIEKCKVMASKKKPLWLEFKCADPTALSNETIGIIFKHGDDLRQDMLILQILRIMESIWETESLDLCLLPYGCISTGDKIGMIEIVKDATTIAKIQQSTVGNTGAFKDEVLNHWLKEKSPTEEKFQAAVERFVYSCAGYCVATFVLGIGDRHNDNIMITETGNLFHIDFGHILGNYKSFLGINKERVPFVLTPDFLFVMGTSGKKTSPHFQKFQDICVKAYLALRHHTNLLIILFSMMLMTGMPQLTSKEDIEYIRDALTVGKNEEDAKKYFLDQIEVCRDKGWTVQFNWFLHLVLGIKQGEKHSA
How it was run: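 Enzyme IC50 against PI3Kγ, single determination (n=1).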

[5] = system: Mus musculus; assay: In vivo inhibition of AKT phosphorylation at Ser473 in nude mouse xenografted with PTEN-deficient human PC3 cells at 100 mg/kg, po administered as single dose measured after 30 mins to 8 hrs; assay type: functional, organism-based
How it was run: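 Single oral dose (100 or 30 mg/kg) to nude mice carrying PTEN-deficient PC3 prostate xenografts; tumour AKT Ser473 phosphorylation measured at 30 min, 2 h and 8 h, with free plasma concentration determined at same time points.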

[6] = Volume of distribution at steady state in dog blood at 4 umol/kg, iv or 10 umol/kg, po; assay type: ADME, organism-based, Canis lupus familiaris; details: read-out: Vdss
[7] = Fraction unbound in dog plasma; assay type: ADME, cell-free, Canis lupus familiaris
How it was run: (§2)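 Plasma protein binding in mouse, dog or human plasma, reported as fraction unbound (%).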

[8] = biological target: Phosphatidylinositol 4,5-bisphosphate 3-kinase catalytic subunit beta isoform (Homo sapiens, UniProt P42338); assay: Inhibition of recombinant human PI3Kbeta using PIP2 as substrate preincubated for 20 mins followed by substrate addition measured after 80 mins in presence of ATP by Kinase Glo luminescence assay
[9] = biological target: Cytochrome P450 2C9 (Homo sapiens, UniProt P11712); assay: Inhibition of CYP2C9 (unknown origin); assay type: ADME
Cytochrome P450 2C9, sequence (P11712 whole entry): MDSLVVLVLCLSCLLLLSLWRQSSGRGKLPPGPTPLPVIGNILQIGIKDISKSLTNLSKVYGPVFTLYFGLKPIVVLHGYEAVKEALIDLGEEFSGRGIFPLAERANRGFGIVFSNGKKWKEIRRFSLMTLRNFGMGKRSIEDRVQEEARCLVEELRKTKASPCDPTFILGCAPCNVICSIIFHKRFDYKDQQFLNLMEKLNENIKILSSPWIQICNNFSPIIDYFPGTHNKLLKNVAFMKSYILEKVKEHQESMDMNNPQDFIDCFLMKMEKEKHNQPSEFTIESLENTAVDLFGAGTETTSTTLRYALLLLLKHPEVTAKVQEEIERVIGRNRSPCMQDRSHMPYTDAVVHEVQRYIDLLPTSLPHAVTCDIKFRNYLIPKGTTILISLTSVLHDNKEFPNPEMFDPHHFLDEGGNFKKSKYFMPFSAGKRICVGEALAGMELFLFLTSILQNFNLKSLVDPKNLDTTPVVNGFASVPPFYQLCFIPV

[10] = Intrinsic clearance in human hepatocytes assessed per million cells; assay type: ADME, cell-based, Hepatocyte; details: read-out: CLH
[11] = system: PC-3; assay: Antitumor activity against PTEN-deficient human PC3 cells xenografted in nude mouse assessed as tumor growth inhibition at 50 mg/kg, po bid relative to control; assay type: functional; details: PC-3, po, read-out: TGI
How it was run: (§3)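 Nude mice bearing PTEN-deficient PC3 prostate tumour xenografts; compound given orally twice daily (b.i.d.) at 100 or 50 mg/kg over chronic dosing; tumour growth inhibition versus control determined at end of study.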

[12] = Intrinsic clearance in dog hepatocytes assessed per million cells; assay type: ADME, cell-based, Canis lupus familiaris, Hepatocyte; details: read-out: CLH
How it was run: (§4)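 Intrinsic clearance measured in mouse or dog hepatocytes, expressed as CL_int in […].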

[13] = biological target: T1, Phosphatidylinositol 4,5-bisphosphate 3-kinase catalytic subunit gamma isoform; assay: Inhibition of human PI3Kgamma (2 to 1102 residues) by ADP Glo HTS assay; how it was run: as §1
[14] = biological target: Choline/ethanolamine kinase (Homo sapiens, UniProt Q9Y259); assay: Inhibition of human CHKbeta (1 to 395 residues) by ADP Glo HTS assay; how it was run: as §1
Choline/ethanolamine kinase, sequence (Q9Y259 whole entry, the tested form may be a part): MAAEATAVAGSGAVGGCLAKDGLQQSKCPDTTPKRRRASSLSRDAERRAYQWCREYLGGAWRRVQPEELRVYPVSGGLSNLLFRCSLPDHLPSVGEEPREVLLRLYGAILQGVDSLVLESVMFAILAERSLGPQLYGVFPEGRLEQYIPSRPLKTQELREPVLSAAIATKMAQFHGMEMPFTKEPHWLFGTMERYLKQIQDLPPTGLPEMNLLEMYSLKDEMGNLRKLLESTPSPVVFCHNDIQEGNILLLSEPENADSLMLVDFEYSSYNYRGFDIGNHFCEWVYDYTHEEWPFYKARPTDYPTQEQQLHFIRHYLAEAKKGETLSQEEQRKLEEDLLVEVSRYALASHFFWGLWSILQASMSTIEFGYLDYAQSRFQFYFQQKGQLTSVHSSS

[15] = Aqueous solubility of the compound in FASSIF; assay type: physicochemical
How it was run: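 Solubility from crystalline solid in Fasted Simulated Intestinal Fluid (FASSIF), µg/mL.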

[16] = biological target: Diacylglycerol kinase beta (Homo sapiens, UniProt Q9Y6T7); assay: Inhibition of human DGKbeta (1 to 804 residues) by ADP Glo HTS assay; how it was run: as §1
[17] = Fraction unbound in human plasma; assay type: ADME, cell-free; how it was run: as §2
[18] = biological target: Sphingosine kinase 1 (Homo sapiens, UniProt Q9NYA1); assay: Inhibition of human SphK1 (1 to 384 residues) by ATP-Glo HTS assay; how it was run: as §1
Sphingosine kinase 1, sequence (Q9NYA1 whole entry, the tested form may be a part): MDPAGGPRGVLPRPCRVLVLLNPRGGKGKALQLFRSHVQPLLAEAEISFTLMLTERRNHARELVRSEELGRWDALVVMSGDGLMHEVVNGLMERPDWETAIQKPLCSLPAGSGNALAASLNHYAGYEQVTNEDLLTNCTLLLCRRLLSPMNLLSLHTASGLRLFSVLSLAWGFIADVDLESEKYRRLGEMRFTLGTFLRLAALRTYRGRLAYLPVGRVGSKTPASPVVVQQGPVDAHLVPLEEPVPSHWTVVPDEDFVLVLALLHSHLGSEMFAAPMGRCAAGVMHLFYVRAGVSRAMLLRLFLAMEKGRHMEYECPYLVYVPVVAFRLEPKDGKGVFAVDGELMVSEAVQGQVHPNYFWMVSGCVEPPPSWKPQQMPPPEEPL

[19] = biological target: MAP/microtubule affinity-regulating kinase 4 (Homo sapiens) (UniProt Q96L34); assay: Inhibition of human MARK4 (2 to 752 residues) at 1 uM after 5 mins in presence of [33P]ATP by filter binding assay relative to control
MAP/microtubule affinity-regulating kinase 4 (Homo sapiens), sequence (Q96L34 whole entry, the tested form may be a part): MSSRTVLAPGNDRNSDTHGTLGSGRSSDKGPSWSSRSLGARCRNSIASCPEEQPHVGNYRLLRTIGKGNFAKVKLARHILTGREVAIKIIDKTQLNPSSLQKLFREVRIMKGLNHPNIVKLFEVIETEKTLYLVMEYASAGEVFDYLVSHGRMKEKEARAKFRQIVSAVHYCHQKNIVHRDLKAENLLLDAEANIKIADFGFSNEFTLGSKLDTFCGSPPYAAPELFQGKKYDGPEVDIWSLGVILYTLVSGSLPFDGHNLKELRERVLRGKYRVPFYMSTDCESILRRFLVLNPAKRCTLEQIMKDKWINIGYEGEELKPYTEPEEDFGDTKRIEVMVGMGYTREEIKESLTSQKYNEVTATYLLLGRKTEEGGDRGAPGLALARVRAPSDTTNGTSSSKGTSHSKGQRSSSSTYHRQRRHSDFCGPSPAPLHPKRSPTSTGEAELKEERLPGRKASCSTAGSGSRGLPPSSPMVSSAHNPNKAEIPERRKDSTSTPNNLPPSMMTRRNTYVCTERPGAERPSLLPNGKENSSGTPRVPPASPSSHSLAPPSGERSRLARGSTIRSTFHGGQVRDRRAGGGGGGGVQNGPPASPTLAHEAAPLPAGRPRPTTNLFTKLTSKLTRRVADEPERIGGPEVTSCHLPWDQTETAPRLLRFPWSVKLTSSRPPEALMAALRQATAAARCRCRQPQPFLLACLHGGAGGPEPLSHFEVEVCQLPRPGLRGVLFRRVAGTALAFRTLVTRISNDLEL

[20] = biological target: MAP kinase-interacting serine/threonine-protein kinase 1 (Homo sapiens) (UniProt Q9BUB5); assay: Inhibition of human MNK1 (2 to 424 residues) at 1 uM after 5 mins in presence of [33P]ATP by filter binding assay relative to control
[21] = system: PC-3; assay: Antitumor activity against PTEN-deficient human PC3 cells xenografted in nude mouse assessed as tumor growth inhibition at 100 mg/kg, po bid relative to control; assay type: functional; details: PC-3, po, read-out: TGI; how it was run: as §3
[22] = Volume of distribution at steady state in mouse blood at 5 umol/kg, iv or 30 umol/kg, po; assay type: ADME, organism-based; details: read-out: Vdss
[23] = biological target: Phosphatidylinositol 5-phosphate 4-kinase type-2 alpha (Homo sapiens, UniProt P48426); assay: Inhibition of human PIP5K2alpha (1 to 406 residues) by ADP Glo HTS assay; how it was run: as §1
[24] = biological target: Cytochrome P450 2C19 (Homo sapiens, UniProt P33261); assay: Inhibition of CYP2C19 (unknown origin); assay type: ADME
[25] = Intrinsic clearance in mouse hepatocytes assessed per million cells; assay type: ADME, cell-based, Hepatocyte; details: read-out: CLH; how it was run: as §4
[26] = biological target: Voltage-gated inwardly rectifying potassium channel KCNH2 (Homo sapiens, UniProt Q12809); assay: Inhibition of human ERG
Voltage-gated inwardly rectifying potassium channel KCNH2, sequence (Q12809 whole entry): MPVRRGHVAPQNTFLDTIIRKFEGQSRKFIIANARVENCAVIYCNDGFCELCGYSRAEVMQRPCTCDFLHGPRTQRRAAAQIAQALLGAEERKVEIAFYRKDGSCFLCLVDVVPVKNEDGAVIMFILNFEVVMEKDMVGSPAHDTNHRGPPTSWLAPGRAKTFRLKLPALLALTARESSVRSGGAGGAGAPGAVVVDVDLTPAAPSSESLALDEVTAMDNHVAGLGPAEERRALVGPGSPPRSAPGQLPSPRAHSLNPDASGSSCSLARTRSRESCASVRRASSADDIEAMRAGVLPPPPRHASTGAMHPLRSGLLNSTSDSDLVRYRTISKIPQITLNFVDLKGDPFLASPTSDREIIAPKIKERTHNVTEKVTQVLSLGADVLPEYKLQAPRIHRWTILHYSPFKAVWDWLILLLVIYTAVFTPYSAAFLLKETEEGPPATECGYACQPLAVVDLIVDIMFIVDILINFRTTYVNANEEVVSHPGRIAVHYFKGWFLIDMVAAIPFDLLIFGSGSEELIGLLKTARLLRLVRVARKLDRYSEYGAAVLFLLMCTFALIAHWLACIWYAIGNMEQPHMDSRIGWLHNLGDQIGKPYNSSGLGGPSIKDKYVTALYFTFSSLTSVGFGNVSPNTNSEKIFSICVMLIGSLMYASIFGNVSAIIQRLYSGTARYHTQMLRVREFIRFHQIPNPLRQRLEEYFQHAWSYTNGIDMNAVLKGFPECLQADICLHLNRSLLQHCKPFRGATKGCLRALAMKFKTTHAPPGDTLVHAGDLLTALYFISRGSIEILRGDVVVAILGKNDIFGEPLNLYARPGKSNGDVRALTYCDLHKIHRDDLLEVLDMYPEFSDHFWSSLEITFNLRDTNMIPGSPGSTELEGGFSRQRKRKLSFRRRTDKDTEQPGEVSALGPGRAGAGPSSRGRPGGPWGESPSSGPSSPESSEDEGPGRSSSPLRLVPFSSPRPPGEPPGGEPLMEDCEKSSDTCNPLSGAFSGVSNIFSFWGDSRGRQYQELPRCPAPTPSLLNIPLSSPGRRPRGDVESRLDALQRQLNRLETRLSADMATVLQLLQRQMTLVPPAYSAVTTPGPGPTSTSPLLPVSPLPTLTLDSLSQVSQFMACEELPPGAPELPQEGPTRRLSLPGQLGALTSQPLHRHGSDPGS

O=C(c1cc([C@H]2CCCN2c2cc(F)cc(F)c2)c2oc(N3CCOCC3)cc(=O)c2c1)N1CCOCC1
IC50 [1]: > 30 µM | IC50 [2]: > 50 µM | IC50 [3]: > 50 µM | IC50 [4]: 0.19 µM | inhibition [5]: Active | Vd [6]: 1.2 L/kg | fraction unbound [7]: 0.28 | IC50 [8]: 0.0071 µM | IC50 [9]: > 30 µM | hepatocyte CLint [10]: 2.7 to 5 µL/min/1e6 cells | inhibition in vivo at 50 mg/kg [11]: 71% | hepatocyte CLint [12]: 23 µL/min/1e6 cells | IC50 [13]: > 50 µM | IC50 [14]: > 50 µM | solubility [15]: 430 µg/mL (≈ 818 µM) | IC50 [16]: > 50 µM | fraction unbound [17]: 0.17 | IC50 [18]: 29 µM | inhibition [19]: 32% | inhibition [20]: 36% | inhibition in vivo at 100 mg/kg [21]: 83% | Vd [22]: 1 L/kg | IC50 [23]: > 50 µM | IC50 [24]: > 30 µM | hepatocyte CLint [25]: 68 µL/min/1e6 cells | IC50 [26]: 45 µM
